Results reported in publication PMC12676294 (ACS Omega, 2025).

Assay: Potentiometric titration: protonation constants of the ligands
Format: physicochemical
Details: T = 25.0 °C; I = 0.1 M KNO3
Summary of the method: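 Ligand (about 1 mM, 16 mL) with 5–9 mM HClO4 titrated with carbonate-free NaOH (about 0.1 M) under argon with stirring, at 25.0 ± 0.1 °C in 0.1 M KNO3. Glass electrode calibrated as an H+ concentration probe by Gran's method; pKw fixed at 13.78. Points accepted at drift <0.5 mV/min, pH 2–12, 55–130 points per dataset. Stepwise constants were refined from the titration curves.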

**Q.** Which “Stepwise protonation constant Log K, HL” value does the source give for NC(=O)CN1CCNC(=O)c2cccc(n2)C(=O)NCCN(CC(N)=O)CC1 [Py2am, 2-[9-(Carbamoylmethyl)-2,13-dioxo-3,6,9,12,18-pentaazabicyclo[12.3.1]octadeca-1(17),14(18),15-trien-6-yl]acetamide] here?
**A.** 5.1 (1)
